Data as given in ChEMBL document CHEMBL3352593, “Tumor xenograft uptake of a pyrrole-imidazole (Py-Im) polyamide varies as a function of cell line grafted” (J Med Chem, 2014).

What was measured:
Liver [1] = test: Drug level in liver of human LNCAP cells xenografted NSG mouse at 20 nmol, ip after 24 hrs by liquid scintillation counting method; type: ADME, organism-based; conditions: in vivo
Procedure, shortened: (§1)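 Male NSG mice obtained at 8 weeks of age. Tumours engrafted subcutaneously with 2.5 M cells (viability ≥95% by trypan blue) in medium or 1:1 Matrigel; naive animals had no graft. Mice received 20 nmol C-14 polyamide per animal intraperitoneally. Tissues harvested 24 h later, solubilized, decolorized, and counted by liquid scintillation. Values are quench-corrected and normalized to organ weight; each tissue was analysed individually.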

Pancreas = test: Drug level in balb/c mouse pancreas at 15 nmol, ip after 24 hrs by liquid scintillation counting method; type: ADME, organism-based; conditions: in vivo
Procedure, shortened: (§2)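 Male balb/c mice given C-14-labelled polyamide (quantitated by scintillation counting before dosing) as a single 15 nmol intraperitoneal dose per animal. Organs collected 24 h later and solubilized at +65 °C for at least 12 h, then decolorized with H2O2. C-14 counted by liquid scintillation, quench-corrected and normalized to organ weight. N = 5, mean with standard deviation.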

Liver [2] = test: Drug level in liver of human A549 cells xenografted NSG mouse at 20 nmol, ip after 24 hrs by liquid scintillation counting method; type: ADME, organism-based; conditions: in vivo; procedure, shortened: as §1
Tumour [3] = test: Drug level in tumor of human LNCAP cells xenografted NSG mouse at 20 nmol, ip after 24 hrs by liquid scintillation counting method; type: ADME, organism-based, Neoplasm; conditions: in vivo; procedure, shortened: as §1
Lung [4] = test: Drug level in lung of human A549 cells xenografted NSG mouse at 20 nmol, ip after 24 hrs by liquid scintillation counting method; type: ADME, organism-based; conditions: in vivo; procedure, shortened: as §1
Bone marrow = test: Drug level in balb/c mouse bone marrow at 15 nmol, ip after 24 hrs by liquid scintillation counting method; type: ADME, organism-based; conditions: in vivo; procedure, shortened: as §2
Brain = test: Drug level in balb/c mouse brain at 15 nmol, ip after 24 hrs by liquid scintillation counting method; type: ADME, organism-based; conditions: in vivo; procedure, shortened: as §2
Liver [5] = test: Drug level in balb/c mouse liver at 15 nmol, ip after 24 hrs by liquid scintillation counting method; type: ADME, organism-based; conditions: in vivo; procedure, shortened: as §2
Kidney [6] = test: Drug level in kidney of human A549 cells and human LNCAP cells xenografted NSG mouse at 20 nmol, ip after 24 hrs by liquid scintillation counting method; type: ADME, organism-based; conditions: in vivo; procedure, shortened: as §1
Tumour [7] = test: Drug level in tumor of matrigel-negative human A549 cells xenografted NSG mouse at 20 nmol, ip measured 5 weeks past engraftment by liquid scintillation counting method; type: ADME, organism-based, Neoplasm; conditions: in vivo, 840 h; procedure, shortened: as §1
Lung [8] = test: Drug level in lung of human U251 cells xenografted NSG mouse at 20 nmol, ip after 24 hrs by liquid scintillation counting method; type: ADME, organism-based, U-251; conditions: in vivo; procedure, shortened: as §1
Tumour [9] = test: Drug level in tumor of human A549 cells xenografted NSG mouse at 20 nmol, ip after 24 hrs by liquid scintillation counting method; type: ADME, organism-based, Neoplasm; conditions: in vivo; procedure, shortened: as §1
Liver [10] = test: Drug level in liver of human A549 cells and human LNCAP cells xenografted NSG mouse at 20 nmol, ip after 24 hrs by liquid scintillation counting method; type: ADME, organism-based; conditions: in vivo; procedure, shortened: as §1
Kidney [11] = test: Drug level in balb/c mouse kidney at 15 nmol, ip after 24 hrs by liquid scintillation counting method; type: ADME, organism-based; conditions: in vivo; procedure, shortened: as §2
Tumour [12] = test: Drug level in tumor of matrigel-positive human A549 cells xenografted NSG mouse at 20 nmol, ip measured 3 to 4 weeks past engraftment by liquid scintillation counting method; type: ADME, organism-based, Neoplasm; conditions: in vivo; procedure, shortened: as §1
Spleen = test: Drug level in balb/c mouse spleen at 15 nmol, ip after 24 hrs by liquid scintillation counting method; type: ADME, organism-based; conditions: in vivo; procedure, shortened: as §2
Tumour [13] = test: Drug level in tumor of human U251 cells xenografted NSG mouse at 20 nmol, ip after 24 hrs by liquid scintillation counting method; type: ADME, organism-based, Neoplasm, U-251; conditions: in vivo; procedure, shortened: as §1
Liver [14] = test: Drug level in liver of matrigel-negative human A549 cells xenografted NSG mouse at 20 nmol, ip measured 5 weeks past engraftment by liquid scintillation counting method; type: ADME, organism-based; conditions: in vivo, 840 h, in the assay text read “matrigel-positive” for “matrigel-negative”; procedure, shortened: as §1
Tumour [15] = test: Drug level in tumor of matrigel-positive human A549 cells xenografted NSG mouse at 20 nmol, ip measured 5 weeks past engraftment by liquid scintillation counting method; type: ADME, organism-based, Neoplasm; conditions: in vivo, 840 h; procedure, shortened: as §1
Kidney [16] = test: Drug level in kidney of naive NSG mouse at 20 nmol, ip after 24 hrs by liquid scintillation counting method; type: ADME, organism-based; conditions: in vivo; procedure, shortened: as §1
Liver [17] = test: Drug level in liver of human U251 cells xenografted NSG mouse at 20 nmol, ip after 24 hrs by liquid scintillation counting method; type: ADME, organism-based, U-251; conditions: in vivo; procedure, shortened: as §1
Kidney [18] = test: Drug level in kidney of human A549 cells xenografted NSG mouse at 20 nmol, ip after 24 hrs by liquid scintillation counting method; type: ADME, organism-based; conditions: in vivo; procedure, shortened: as §1
Lung [19] = test: Drug level in lung of human LNCAP cells xenografted NSG mouse at 20 nmol, ip after 24 hrs by liquid scintillation counting method; type: ADME, organism-based; conditions: in vivo; procedure, shortened: as §1
Tumour [20] = test: Drug level in tumor of matrigel-negative human A549 cells xenografted NSG mouse at 20 nmol, ip measured 3 to 4 weeks past engraftment by liquid scintillation counting method; type: ADME, organism-based, Neoplasm; conditions: in vivo; procedure, shortened: as §1
Liver [21] = test: Drug level in liver of matrigel-positive human A549 cells xenografted NSG mouse at 20 nmol, ip measured 5 weeks past engraftment by liquid scintillation counting method; type: ADME, organism-based; conditions: in vivo, 840 h, in the assay text read “matrigel-negative” for “matrigel-positive”; procedure, shortened: as §1

Drug uptake (Liver [1]): 1.04 mg/kg
Drug uptake (Pancreas): 0.15 mg/kg
Drug uptake (Liver [2]): 0.57 mg/kg
Drug uptake (Tumour [3]): 1.5 mg/kg
Drug uptake (Lung [4]): 0.15 mg/kg
Drug uptake (Bone marrow): 0.24 mg/kg
Drug uptake (Brain): Not Active
Drug uptake (Liver [5]): 0.49 mg/kg
Drug uptake (Kidney [6]): 0.27 mg/kg
Drug uptake (Tumour [7]): 0.25 mg/kg
Drug uptake (Lung [8]): 0.12 mg/kg
Drug uptake (Tumour [9]): 0.23 mg/kg
Drug uptake (Liver [10]): 1.04 mg/kg
Drug uptake (Kidney [11]): 0.22 mg/kg
Drug uptake (Tumour [12]): 0.23 mg/kg
Drug uptake (Spleen): 0.32 mg/kg
Drug uptake (Tumour [13]): 0.65 mg/kg
Drug uptake (Liver [14]): 0.65 mg/kg
Drug uptake (Tumour [15]): 0.59 mg/kg
Drug uptake (Kidney [16]): 0.23 mg/kg
Drug uptake (Liver [17]): 0.57 mg/kg
Drug uptake (Kidney [18]): 0.27 mg/kg
Drug uptake (Lung [19]): 0.12 mg/kg
Drug uptake (Tumour [20]): 0.23 mg/kg
Drug uptake (Liver [21]): 0.55 mg/kg
SMILES: CC(=O)N[C@H](CCNC(=O)c1cc(NC(=O)c2cc(NC(=O)c3cc(NC(=O)c4nccn4C)cn3C)cn2C)cn1C)C(=O)Nc1cnc(C(=O)Nc2cc(C(=O)Nc3cc(C(=O)Nc4cc(C(=O)NCCCN(C)CCCN[14C](=O)c5cccc([14C](=O)O)c5)n(C)c4)n(C)c3)n(C)c2)n1C
